FN deposit inh: inhibitors of fibronectin matrix deposition, primary screen, AH1F cells, Alexa488-fibronectin fluorescence, plate reader | AH1F fibroblasts, overnight | AID 743247, 2014 | actives 0.086% (n = 350,000) | inhibition, % at 12.6 µM;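 active = mean inhibition across replicates of 30% or more, regardless of how many single replicates reach that level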;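 note: positive control wells lacked labelled fibronectin entirely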
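Assay system: AH1F fibroblasts / Quantity: 10000 cells per well / Medium: DMEM plus 2% serum, read in PBS / Reagent: labelled fibronectin 24 nM / Dosing: single dose, pinned / Times: 1 h cell attachment, overnight exposure to compound and label / Signal: fluorescence, ex 485 nm, em 525 nm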
E-sel inducer: E-selectin induction in HUVECs, primary screen, imaging, HUVEC, immunofluorescence imaging, single point; P16581; normalized: neutral wells 0, TNF-alpha wells 100; activation, % at 7.58 µM; actives 0.37% (n = 260,000); AID 686992, 2013;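 active = mean E-selectin-positive cell signal at least 10% of the positive control, reached in at least 60% of replicates, without over 20% cell loss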
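Test system – human umbilical vein endothelial cells (HUVEC), E-selectin induction · Input – 3,000 HUVEC seeded per well · Buffer or medium – EGM-2, gelatin · Compound dosing – single-point compound dose · Detection – immunofluorescence imaging · Measure – percent E-selectin-positive cells · Controls – TNF-alpha high, DMSO low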
C2C12 statin: suppressors of statin myotoxicity in C2C12 myotubes, primary screen, cell-based, single point, plate reader; AID 602340, 2012; actives 0.78% (n = 330,000); rescue of ATP level, % at 7.49 µM; C2C12 myotubes + simvastatin, ATP luminescence, 48 h; scaled: DMSO 0, geranylgeraniol control 100;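 active = mean ATP rescue above about 67%, or every replicate alone reaching that limit, limit read from the data, passing the limit was not always enough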;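 note: myotubes were challenged with 10 µM simvastatin during compound exposure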
rRNA inh HTS: reduced GFP signal of wild-type E. coli, primary screen, bacterial rRNA inhibitor project, GFP/RFP fluorescence, OD600, single point | actives 1.6% (n = 350,000) | E. coli WT GFP vs humanized-ribosome RFP mutants, 24 h; hits give low values; DMSO median 0, no signal -100 | AID 720706, 2013 | GFP signal change (wild-type ribosome), % (concentration not given with the values);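 active = significant combined selectivity score with lowered wild-type GFP, culture density cut under 30%, mutant RFP and density less affected; inactive = any of these conditions unmet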
FGF22 binding-1: binders of human FGF22 protein, primary screen, FGF22 synaptogenesis inhibitor project, biophysical, thermal shift, single point; Fibroblast growth factor 22 (Homo sapiens), Q9HCT0; recombinant FGF22 thermal shift, SYPRO orange fluorescence; percent of sucrose octasulfate shift, DMSO zero; activity (Tm shift, normalised), % at 9.99 µM; actives 1.5% (n = 340,000); AID 651658, 2012;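 active = mean Tm shift, scaled 0 neutral to 100 positive control, at about 1.3% or above, every replicate too, limit read from the data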
Target sequence (Q9HCT0 whole entry, looked up): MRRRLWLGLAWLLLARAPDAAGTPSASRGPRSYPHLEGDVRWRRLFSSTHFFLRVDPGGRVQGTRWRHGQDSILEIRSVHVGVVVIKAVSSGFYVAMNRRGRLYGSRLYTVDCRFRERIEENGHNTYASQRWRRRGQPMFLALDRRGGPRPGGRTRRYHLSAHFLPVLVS
SIRT5 inh: SIRT5 desuccinylase inhibitors, primary screen, biochemical, fluorescence imaging, single point, set 5 | AID 652115, 2013 | NAD-dependent protein deacylase sirtuin-5, mitochondrial (Homo sapiens), Q9NXA8 | actives 1.1% (n = 330,000) | Purified SirT5, succinyl-peptide AMC, trypsin-coupled fluorescence | inhibition, % at 15 µM; in the data active = inhibition above about 15%
Target sequence (Q9NXA8 whole entry, looked up): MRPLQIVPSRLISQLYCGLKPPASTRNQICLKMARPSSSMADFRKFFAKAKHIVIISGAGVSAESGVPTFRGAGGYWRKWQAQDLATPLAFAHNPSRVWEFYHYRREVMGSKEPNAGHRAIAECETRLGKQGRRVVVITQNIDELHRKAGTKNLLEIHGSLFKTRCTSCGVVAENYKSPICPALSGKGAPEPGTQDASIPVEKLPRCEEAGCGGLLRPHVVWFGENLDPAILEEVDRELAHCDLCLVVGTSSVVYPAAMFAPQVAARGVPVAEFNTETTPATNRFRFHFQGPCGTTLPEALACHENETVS
FGF22 binding-2: binders of human FGF22 protein, dose response, FGF22 synaptogenesis inhibitor project, biophysical, thermal shift, cherry-pick retest; recombinant FGF22 thermal shift, SYPRO orange fluorescence; shares compounds with FGF22 binding-1; actives 2% (n = 1,000); thermal shift activity, °C (ΔTm) at 38 µM; AID 720646, 2013;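 active = fitted rise in melting shift crosses a set limit at or below the top valid dose tested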
FGF22 TSA: binders of human FGF22 protein, dose response, FGF22 synaptogenesis inhibitor project, biophysical, thermal shift, dry powder | Tm shift (activity), % at 38 µM | 50 tested, under 10 active | AID 743017, 2013 | shares compounds with FGF22 binding-1 | Thermal shift assay, SYPRO orange, melting temperature shift;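 active = compounds whose fitted dose curve of melting temperature shift rises past a set threshold within the tested doses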
TSA no protein: compound-only thermal shift signal without protein, dose response, artefact control for FGF22 binder project, biochemical, cherry-picked samples, RT-PCR instrument. shares compounds with FGF22 binding-1. compound-only SYPRO orange thermal shift counter-screen, no protein. AC50, µM (series often up to 38 µM). actives 2% (n = 1,000). AID 743019, 2013;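 active = rising signal whose fitted curve reaches the 0.54 level within the top valid dose, showing a melting point, actives reach about 13 µM in these data; inactive = the rest, including activity in the opposite direction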; note: value is where the raw curve crosses a fixed level and not half-maximal
* hit, by the source's call; i = inactive; nt = no result shown; [ ] = another dose, or the depositor's remark. The list is not random: actives were taken first. Their share in the collection is about 4%.

SMILES | FN deposit inh | E-sel inducer | C2C12 statin | rRNA inh HTS | FGF22 binding-1 | SIRT5 inh | FGF22 binding-2 | TSA no protein | others
Cc1noc(C)c1S(=O)(=O)Nc1ccc2c(c1)C(=O)N([C@H](C)CO)C[C@H](C)[C@@H](CN(C)Cc1ccc3c(c1)OCO3)O2 | -1 | 1 | 3 | -2 | 0 | 4 | nt | nt
O=C(Nc1nccs1)C1CC(=O)N(c2ccc(F)cc2)C1 (stereo not given) | 0 | nt | 5 | 6 | 1.4* | -6 | -0.036 | i | FGF22 TSA=0
CCCNC(=O)C[C@@H]1C[C@H]2c3cc(NC(=O)NC4CCCCC4)ccc3O[C@H]2[C@@H](CO)O1 | -5 | -1 | -2 | 0 | 0 | -7 | nt | nt
C/C=C/c1ccc([C@H]2[C@@H](CO)N(C(=O)CC)C23CN(C(=O)c2ccccc2)C3)cc1 | nt | 0 | nt | -3 | 1.4* | 0 | 0.075 | i
COc1ccc(NC(=O)NC[C@H]2CC[C@H]3[C@H](CN3Cc3ccccc3C(=O)O)O2)cc1 | nt | nt | nt | nt | nt | 2 | nt | nt
CSc1ncccc1C(=O)Nc1ccc(S(=O)(=O)N2CCCC2)cc1 | -3 | nt | -1 | -8 | 1.6* | 2 | 0.21 | i
O=C(N/N=C/c1ccc(O)c(O)c1)N/N=C/c1ccc(O)c(O)c1 | 2 | 0 | -2 | 6 | 1.4* | 8 | 0.13 | i
Cc1cc(C)n(-c2ccc(C(=O)Nc3ccc(S(=O)(=O)N(C)C)cc3)cc2)n1 | -3 | nt | nt | -11 | 1.5* | 3 | -0.24 | i
CCOc1ccc(CN2CCNC(=O)C2CC(=O)N(C)C2CCCCC2)cc1 (stereo not given) | -8 | nt | -5 | 2 | 0 | 0 | nt | nt
C[C@@H]1CCCCO[C@@H](CN(C)S(C)(=O)=O)[C@H](C)CN([C@H](C)CO)C(=O)c2cc(NC(=O)Nc3cccc4ccccc34)ccc2O1 | nt | 0 | nt | -1 | 0 | 0 | nt | nt
Cc1cc2c(c(=O)o1)[C@@]1(C(=O)N(C)c3ccc([N+](=O)[O-])cc31)C1=C(CCCC1=O)O2 | 1 | 0 | nt | -5 | 41 | nt | nt | nt
O=C(CNC(=O)c1cccc(Br)c1)N/N=C/c1cc(Br)cc(Br)c1O | 5 | 0 | nt | 13 | 1.7* | 2 | -0.14 | i
C[C@H](CO)N1C[C@H](C)[C@H](CN(C)Cc2ccc(Oc3ccccc3)cc2)Oc2ccc(NC(=O)c3ccncc3)cc2C1=O | -5 | 0 | -18 | -3 | 0 | 1 | nt | nt
C[C@@H]1CN([C@H](C)CO)C(=O)c2cc(NC(=O)Nc3ccc4c(c3)OCO4)ccc2O[C@@H](C)CCCCO[C@H]1CN(C)C(=O)c1ccccc1 | nt | 0 | nt | 0 | -1 | 2 | nt | nt
O=C(N/N=C/c1c[nH]c2ccccc12)c1ccc(O)c(O)c1 | -3 | 0 | 3 | -1 | 2.4* | 5 | -0.034 | i | FGF22 TSA=0
CC(=O)c1ccc(NC(=O)Nc2cccnc2)cc1 | 4 | nt | -9 | -2 | 1.4* | 0 | -0.013 | i | FGF22 TSA=1
C[C@H](CO)N1C[C@H](C)[C@@H](CN(C)Cc2cccnc2)Oc2cc(C#CC3CCCCC3)ccc2S1(=O)=O | nt | 2 | -46 | -4 | 0 | -7 | nt | nt
COc1ccc2o/c(=N\O)c(C(=O)Nc3ccc(C)cc3)cc2c1 | 2 | 0 | nt | -11 | 2.3* | 0 | 0.091 | i
